Here are results for eight compounds from ChEMBL document CHEMBL4673252, “Discovery and Early Clinical Development of Isobutyl 1-[8-Methoxy-5-(1-oxo-3H-isobenzofuran-5-yl)-[1,2,4]triazolo[1,5-a]pyridin-2-yl]cyclopropanecarboxylate (LEO 39652), a Novel "Dual-Soft" PDE4 Inhibitor for Topical Treatment of Atopic Dermatitis” (J Med Chem, 2020).

Where only a bound is given, the exact number is not on record here.

One may read the half-life as the time in which the quantity being followed falls by half. In general, Cmax refers to the peak of the concentration-time curve. Broadly, the AUC(0-t) is the area under the concentration-time curve up to a stated or last time point. As a reminder, the IC50 is the concentration that inhibits the measured activity by half.

Series [1] in a line: Clearance in human liver microsomes at 0.5 uM incubated for 40 mins in presence of NADPH by LC-MS/MS analysis. The series is classed as ADME, Microsome. The note with it: read-out: CLH. Put shortly:
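Human liver microsomes (0.5 mg/mL) with 1 mM NADPH and 0.5 μM test compound, incubated for 40 min. Samples were taken before NADPH and at 5, 10, 20, 40 min, quenched with cold acetonitrile containing internal standard, and analysed by LC-MS/MS. Control incubations in buffer and without NADPH. Apparent clearance was calculated from depletion.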
In general terms: Microsomes from liver hold many membrane-bound enzymes, among them those of drug oxidation.

Series [2] in a line: Half life in human whole blood at 0.1 uM by LC-MS/MS analysis. The series is classed as ADME, tissue-based.
Series [3] in a line: Half life in human keratinocytes at 1 uM by LC-MS/MS analysis. The series is classed as ADME, cell-based, Keratinocyte. Put shortly: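 Plated human epidermal keratinocytes (1 × 10⁴ cells/well) with 1 μM compound in duplicate for up to 24 h; sampled at 0, 1, 2, 4, 24 h, acetonitrile precipitation, LC-MS/MS. Controls in growth medium. Half-life reported.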
Series [4] is described as follows: Half life in cynomolgus monkey whole blood at 0.1 uM by LC-MS/MS analysis. The series is classed as ADME, tissue-based, Macaca fascicularis.
Series [5] can be described thus: Half life in mini pig whole blood at 0.1 uM by LC-MS/MS analysis. The series is classed as ADME, tissue-based, Sus scrofa domesticus.
Series [6] is described as follows: Half life in rat whole blood at 0.1 uM by LC-MS/MS analysis. The series is classed as ADME, tissue-based.
Series [7] in a line: Drug metabolism in rat whole blood assessed as 4-[2-(1-Carboxycyclopropyl)-8-methoxy-[1,2,4]triazolo[1,5-a]-pyridin-5-yl]-2-(hydroxymethyl)benzoic Acid formation at 0.1 uM measured up to 120 mins by LC-MS/MS analysis. The series is classed as ADME, tissue-based. The note with it: 2 h.
Series [8] is described as follows: Clearance in human hepatocytes at 10 uM by UPLC/TOF-MS analysis. The series is classed as ADME, cell-based, Hepatocyte.
The nature of series [9]: Clearance in mini pig hepatocytes at 10 uM by UPLC/TOF-MS analysis. The note with it: read-out: CLH. The series is classed as ADME, cell-based, Sus scrofa domesticus, Hepatocyte.
Series [10] can be described thus: Drug exposure in human assessed as ratio of drug level to total AUC at 0.25% of Isobutyl 1-[8-Methoxy-5-(1-oxo-3H-isobenzofuran-5-yl)-[1,2,4]-triazolo[1,5-a]pyridin-2-yl]cyclopropanecarboxylate dosed via topical administration in lipid cream. The note with it: in vivo, topical_or_ocular. The series is classed as ADME, organism-based.
Series [11] can be described thus: Drug exposure in Isobutyl 1-[8-Methoxy-5-(1-oxo-3H-isobenzofuran-5-yl)-[1,2,4]-triazolo[1,5-a]pyridin-2-yl]cyclopropanecarboxylate dosed cynomolgus monkey assessed as ratio of drug level to total AUC. The series is classed as ADME, organism-based, Macaca fascicularis. The note with it: in vivo. A digest of the protocol:
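Blood was drawn at 0.25–24 h after infusion start and 6, 12, 24 h after infusion end into EDTA-K3, then plasma stabilized with ascorbic acid. LC-MS/MS quantification of parent and metabolites; noncompartmental PK.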

A short description of series [12]: Drug exposure in of Isobutyl 1-[8-Methoxy-5-(1-oxo-3H-isobenzofuran-5-yl)-[1,2,4]-triazolo[1,5-a]pyridin-2-yl]cyclopropanecarboxylate dosed Gottingen mini pig assessed as ratio of drug level to total AUC at 0.5 to 2 mg/kg, iv measured up to 24 hrs by LC-MS/MS analysis. The series is classed as ADME, organism-based, Sus scrofa domesticus. The note with it: in vivo, dose 0.5-2 mg/kg.

The nature of series [13]: Drug exposure in of Isobutyl 1-[8-Methoxy-5-(1-oxo-3H-isobenzofuran-5-yl)-[1,2,4]-triazolo[1,5-a]pyridin-2-yl]cyclopropanecarboxylate dosed Sprague-Dawley rat assessed as ratio of drug level to total AUC at 0.075 mg/kg, iv measured up to 30 mins by LC-MS/MS analysis. The note with it: in vivo, 0.5 h. The series is classed as ADME, organism-based. A digest of the protocol:
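Male Sprague Dawley rats (n = 3) received a single iv injection of 0.075 mg/kg (50 μg/mL, 1.5 mL/kg) in 20% cyclodextrin. Blood was taken from the tongue vein at 1, 3, 6, 9, 12, 15 and 30 min into lithium-heparin, diluted 1:1 with heparin water, and analysed by LC-MS/MS for parent and metabolites.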

Series [14] is described as follows: Drug exposure in skin of Gottingen mini pig at 0.25% dosed topically as monoglyceride cream measured after 24 hrs by LC-MS/MS analysis. The series is classed as ADME, organism-based, Sus scrofa domesticus, Skin of body. The note with it: in vivo, topical_or_ocular. Put shortly: (§1)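 Female Göttingen minipigs received single topical application of 1 or 2.5 mg/g monoglyceride cream at 10 μL/cm² over 4 cm² of belly/flank; excess removed. At 24 h sites were tape stripped (2 + 10 strips), 8 mm punch biopsies were taken and snap frozen, then homogenized, acetonitrile precipitated and analysed by LC-MS/MS; n = 2.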

Series [15] is described as follows: Drug exposure in skin of Gottingen mini pig at 0.1% dosed topically as monoglyceride cream measured after 24 hrs by LC-MS/MS analysis. The series is classed as ADME, organism-based, Sus scrofa domesticus, Skin of body. The note with it: in vivo, topical_or_ocular. Put shortly: as §1
Series [16] can be described thus: Cmax in cynomolgus monkey at 30 mg/kg, sc dosed as single administration. The arrangement: route subcutaneous, dose 30 mg/kg. The note with it: in vivo, read-out: Cmax. The series is classed as ADME, organism-based, Macaca fascicularis. A digest of the protocol:
(§2)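 Single subcutaneous dose of 30 mg/kg.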

A short description of series [17]: Cmax in human patient with atopic dermatitis at 0.25% dosed topically as lipid cream. The series is classed as ADME, organism-based. Further details: dose 0.25 %. The note with it: in vivo, topical or ocular.
A short description of series [18]: AUC (0 to 24 hrs) in cynomolgus monkey at 30 mg/kg, sc dosed as single administration. The series is classed as ADME, organism-based, Macaca fascicularis. The arrangement: time < 24 hr, route subcutaneous, dose 30 mg/kg. The note with it: in vivo. Put shortly: as §2
Series [19] in a line: AUC (0 to 24 hrs) in human patient with atopic dermatitis at 0.25% dosed topically as lipid cream. The series is classed as ADME, organism-based. The arrangement: time < 24 hr, dose 0.25 %. The note with it: in vivo, topical or ocular.
In a further series the target is Phosphodiesterase 4 (Homo sapiens, UniProt P27815+Q08499+Q07343+Q08493). Description: Inhibition of PDE4 (unknown origin). The series is classed as protein assay.
Series [20] is described as follows: Phototoxicity in mouse 3T3 cells. The series is classed as cell-based.
The test system of a further series is TK6. Nature of the series: Genotoxicity in human TK6 cells in absence of S9 fraction by GreenScreen assay. The series is classed as toxicity, cell-based.

`COc1ccc(-c2ccc(C(=O)O)c(CO)c2)n2nc(C3(C(=O)OCC(C)C)CC3)nc12`: the CLint scaled at 0.5 µM in series [1] was over 167 mL/min/kg. Also, the half-life at 0.1 µM is over 1 h in series [2], over 1 h in [4], over 1 h in series [5] and 0.567 h in [6]. The same compound came in with a half-life at 1 µM in series [3] of over 12 h. The Drug metabolism result in series [7] is on record as “Metabolite_Detected”. For the same compound, the CLhep predicted at 10 µM in [8] was 13 mL/min/kg. In addition, the CLint scaled at 10 µM in series [9] came to 21 mL/min/kg. The Drug uptake in [10] is 12%; in series [11], 36%; in series [12] it was 15%; in series [13], 26%; in series [14], 2 µM; in series [15] it was 0.6 µM. The results for the Cmax in series [16] and in series [17] were 749 ng/mL and 0.299 ng/mL, respectively. The exposure AUC(0-t) at 24 h in series [18] was found to be 932 ng·h/mL; in series [19], 4.18 ng·h/mL.
Regarding `COc1ccc(C(=O)Cc2c(Cl)cncc2Cl)n2ncnc12`, at Phosphodiesterase 4, the IC50 came to 100 nM.
For the compound `CC[C@@H](C)OC(=O)C1(c2nc3c(OC)ccc(-c4ccc5c(c4)COC5=O)n3n2)CC1`, the CLint scaled at 0.5 µM in series [1] is over 200 mL/min/kg. Further, the half-life at 0.1 µM in series [2] was found to be 0.217 h. Also, the half-life at 1 µM in series [3] was over 12 h. The Activity result in series [20] is listed as “Toxic”.
The compound `CCCNC(=O)COc1c(C(=O)Cc2c(Cl)cncc2Cl)ccc(OC)c1OC` displayed an IC50 on Phosphodiesterase 4 of 2.8 nM. The Drug uptake in [14] was found to be 26 µM; in series [15] it was 14 µM.
Take `COc1ccc(-c2ccc(C(=O)O)c(CO)c2)n2nc(C3(C(=O)O)CC3)nc12`: the CLint scaled at 0.5 µM in series [1] is under 11 mL/min/kg. The half-life at 0.1 µM in series [2], in series [5] and in series [6] was over 1 h each time. The compound further yielded a half-life at 1 µM in series [3] of over 12 h. For the same compound, the CLhep predicted at 10 µM in [8] was under 5.2 mL/min/kg. The CLint scaled at 10 µM in series [9] was under 10 mL/min/kg. Moreover, the Drug uptake in series [10] was found to be 71%; in series [11], 13%; in [12], 23%; in series [13] it was 14%; in series [14], 6 µM; in series [15] it was 3 µM. The Cmax in series [16] stood at 407 ng/mL; in series [17] it was 1.89 ng/mL. Besides, the AUC(0-t) at 24 h in series [18] is 1300 ng·h/mL; in series [19], 24.7 ng·h/mL.
In the case of `COc1ccc(C(=O)Cc2c(Cl)cncc2Cl)n2nc(C3CC3)nc12`, the IC50 against Phosphodiesterase 4 is on record as 1.7 nM.
Regarding `COc1ccc(-c2ccc3c(c2)COC3=O)n2nc(C3(C(=O)OC4CCOCC4)CC3)nc12`, in [1], the CLint scaled at 0.5 µM was 97 mL/min/kg. Besides, the half-life at 0.1 µM in series [2] is 0.167 h. In series [3], this compound gave a half-life at 1 µM of over 12 h. Besides, the Activity result in the series on TK6 was “Toxic”.
Regarding `COc1ccc(-c2ccc3c(c2)COC3=O)n2nc(C3(C(=O)O)CC3)nc12`, the CLint scaled at 0.5 µM in series [1] was under 16 mL/min/kg. The half-life at 0.1 µM in [2], in series [5] and in series [6] was over 1 h in each case. For the same compound, in [3], the half-life at 1 µM is over 12 h. Besides, the CLhep predicted at 10 µM in series [8] is 5.2 mL/min/kg. For the same compound, in series [9], the CLint scaled at 10 µM is under 11 mL/min/kg. Besides, the Drug uptake in [10] was 15%; in [11], 45%; in [12] it was 55%; in [13] it was 55%; in [14] it was under 0.1 µM; in series [15], under 0.1 µM. The Cmax is 71.7 ng/mL in [16] and 0.355 ng/mL in series [17]. Further, the AUC(0-t) at 24 h in [18] is 208 ng·h/mL; in series [19], 5.18 ng·h/mL.
